Measured values from ChEMBL document CHEMBL4011634 (J Med Chem, 2017).

Key:
[1] = biological target: Macrophage metalloelastase (Homo sapiens, UniProt P39900); experiment: Inhibition of human MMP12 using Mca-PQGL-(3-[2, 4-dinitrophenyl]-L-2, 3-diaminopropionyl)-AR-OH as substrate after 2 to 4 hrs by fluorescence assay
[2] = tested on: Rattus norvegicus; experiment: (§1) Antiarthritic activity in MIA-induced osteoarthritis Lewis rat model assessed as decrease in aggrecan degradation products by measuring ARGNV levels in synovial fluid at 30 mg/kg, po bid starting on day 3 post MIA induction measured at 4 hrs post single oral dose on day 7 by ELISA relative to control; assay type: functional; set-up: scale not given: the % may be the effect or the level left
How it was run: (§2)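 Male Lewis rats aged 7-8 weeks received 3 mg freshly prepared MIA (sodium salt) in 0.9% saline intra-articularly into the right knee on day 0, with saline alone in the left knee. Inhibitor or vehicle (1% hydroxyethyl cellulose, 0.25% Tween 80, 0.05% antifoam) was given PO BID from day 3, with a single dose on day 7. Knees were saline-lavaged 4 h later, and aggrecan fragments were quantified by ELISA.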

[3] = tested on: Rattus norvegicus; experiment: Drug metabolism in po or iv dosed bile-duct cannulated rat assessed as glutathione conjugation by HPLC-MS analysis; assay type: ADME, organism-based; conditions: in vivo
[4] = Cmax in rat at 1 mg/kg, iv; assay type: ADME, organism-based; set-up: dose 1 mg/kg, route intravenous; conditions: in vivo
[5] = Cmax in rat at 10 mg/kg, po; assay type: ADME, organism-based; set-up: dose 10 mg/kg, route oral; conditions: in vivo
[6] = biological target: Stromelysin-1 (Homo sapiens, UniProt P08254); experiment: Inhibition of human MMP3 using Mca-PQGL-(3-[2, 4-dinitrophenyl]-L-2, 3-diaminopropionyl)-AR-OH as substrate after 2 to 4 hrs by fluorescence assay
[7] = Tmax in rat at 10 mg/kg, po; assay type: ADME, organism-based; conditions: in vivo
[8] = Plasma concentration in rat at 10 mg/kg, po measured at 12 hrs post dose; assay type: ADME, organism-based
[9] = Plasma concentration in rat at 1 mg/kg, iv measured at 12 hrs post dose; assay type: ADME, organism-based
[10] = AUC (0 to 24 hrs) in rat at 1 mg/kg, iv; assay type: ADME, organism-based; set-up: time < 24 hr, dose 1 mg/kg, route intravenous; conditions: in vivo
How it was run: (§3)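 Rat plasma pharmacokinetics after IV dosing at 1 mg/kg or oral dosing at 10 mg/kg. Plasma concentrations were followed to 24 h.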

[11] = AUC (0 to 24 hrs) in rat at 10 mg/kg, po; assay type: ADME, organism-based; set-up: dose 10 mg/kg, time < 24 hr, route oral; conditions: in vivo; how it was run: as §3
[12] = Half life in rat at 1 mg/kg, iv; assay type: ADME, organism-based; conditions: in vivo
[13] = Half life in rat at 10 mg/kg, po; assay type: ADME, organism-based; conditions: in vivo
[14] = Clearance in rat at 1 mg/kg, iv; assay type: ADME, organism-based; conditions: in vivo
[15] = Volume of distribution in rat at 1 mg/kg, iv; assay type: ADME, organism-based; conditions: in vivo
[16] = Oral bioavailability in rat at 10 mg/kg; assay type: ADME, organism-based; conditions: in vivo
[17] = tested on: Rattus norvegicus; experiment: as §1, with “10” for “30”; assay type: functional; set-up: scale not given: the % may be the effect or the level left; how it was run: as §2
[18] = tested on: Rattus norvegicus; experiment: as §1, with “75” for “30”; assay type: functional; set-up: scale not given: the % may be the effect or the level left; how it was run: as §2
[19] = biological target: 72 kDa type IV collagenase (Homo sapiens, UniProt P08253); experiment: Inhibition of human MMP2 using Mca-PQGL-(3-[2, 4-dinitrophenyl]-L-2, 3-diaminopropionyl)-AR-OH as substrate after 2 to 4 hrs by fluorescence assay
[20] = biological target: Collagenase 3 (Homo sapiens, UniProt P45452); experiment: Inhibition of human MMP13 using Mca-PQGL-(3-[2, 4-dinitrophenyl]-L-2, 3-diaminopropionyl)-AR-OH as substrate after 2 to 4 hrs by fluorescence assay
[21] = biological target: Matrix metalloproteinase-14 (Homo sapiens, UniProt P50281); experiment: Inhibition of human MMP14 using Mca-PQGL-(3-[2, 4-dinitrophenyl]-L-2, 3-diaminopropionyl)-AR-OH as substrate after 2 to 4 hrs by fluorescence assay
[22] = biological target: T1, A disintegrin and metalloproteinase with thrombospondin motifs 4 (Homo sapiens, UniProt O75173); experiment: Inhibition of human ADAMTS4 using VQTVTWPDMELPLPRNITEGEARGSVILTVKPIFEVSPSPLKG peptide as substrate after 3 hrs by Alphascreen assay
T1 sequence (O75173 whole entry): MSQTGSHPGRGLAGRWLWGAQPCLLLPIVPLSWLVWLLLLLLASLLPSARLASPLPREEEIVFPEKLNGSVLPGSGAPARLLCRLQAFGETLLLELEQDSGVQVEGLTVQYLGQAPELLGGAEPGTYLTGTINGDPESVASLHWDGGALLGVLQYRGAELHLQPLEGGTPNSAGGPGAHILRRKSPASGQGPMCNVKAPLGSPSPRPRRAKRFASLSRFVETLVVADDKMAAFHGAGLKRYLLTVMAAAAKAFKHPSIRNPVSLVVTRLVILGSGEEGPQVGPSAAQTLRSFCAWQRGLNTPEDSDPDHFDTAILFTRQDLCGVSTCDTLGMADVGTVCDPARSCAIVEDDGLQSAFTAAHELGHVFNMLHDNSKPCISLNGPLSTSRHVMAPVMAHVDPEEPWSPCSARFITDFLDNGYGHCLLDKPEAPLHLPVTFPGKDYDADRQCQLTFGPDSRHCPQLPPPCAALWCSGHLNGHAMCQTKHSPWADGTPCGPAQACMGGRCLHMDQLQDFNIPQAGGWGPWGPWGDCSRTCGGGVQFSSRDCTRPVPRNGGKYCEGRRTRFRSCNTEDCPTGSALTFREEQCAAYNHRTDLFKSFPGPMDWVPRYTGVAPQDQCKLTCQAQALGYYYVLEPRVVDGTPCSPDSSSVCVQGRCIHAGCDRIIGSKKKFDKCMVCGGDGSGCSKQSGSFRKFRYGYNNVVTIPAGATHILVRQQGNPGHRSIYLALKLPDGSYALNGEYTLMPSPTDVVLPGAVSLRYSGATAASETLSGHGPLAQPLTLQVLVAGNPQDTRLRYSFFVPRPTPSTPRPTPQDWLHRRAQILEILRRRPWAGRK

[23] = biological target: T2, A disintegrin and metalloproteinase with thrombospondin motifs 5 (Homo sapiens, UniProt Q9UNA0); experiment: Inhibition of human ADAMTS5 using VQTVTWPDMELPLPRNITEGEARGSVILTVKPIFEVSPSPLKG peptide as substrate after 3 hrs by Alphascreen assay
T2 sequence (Q9UNA0 whole entry): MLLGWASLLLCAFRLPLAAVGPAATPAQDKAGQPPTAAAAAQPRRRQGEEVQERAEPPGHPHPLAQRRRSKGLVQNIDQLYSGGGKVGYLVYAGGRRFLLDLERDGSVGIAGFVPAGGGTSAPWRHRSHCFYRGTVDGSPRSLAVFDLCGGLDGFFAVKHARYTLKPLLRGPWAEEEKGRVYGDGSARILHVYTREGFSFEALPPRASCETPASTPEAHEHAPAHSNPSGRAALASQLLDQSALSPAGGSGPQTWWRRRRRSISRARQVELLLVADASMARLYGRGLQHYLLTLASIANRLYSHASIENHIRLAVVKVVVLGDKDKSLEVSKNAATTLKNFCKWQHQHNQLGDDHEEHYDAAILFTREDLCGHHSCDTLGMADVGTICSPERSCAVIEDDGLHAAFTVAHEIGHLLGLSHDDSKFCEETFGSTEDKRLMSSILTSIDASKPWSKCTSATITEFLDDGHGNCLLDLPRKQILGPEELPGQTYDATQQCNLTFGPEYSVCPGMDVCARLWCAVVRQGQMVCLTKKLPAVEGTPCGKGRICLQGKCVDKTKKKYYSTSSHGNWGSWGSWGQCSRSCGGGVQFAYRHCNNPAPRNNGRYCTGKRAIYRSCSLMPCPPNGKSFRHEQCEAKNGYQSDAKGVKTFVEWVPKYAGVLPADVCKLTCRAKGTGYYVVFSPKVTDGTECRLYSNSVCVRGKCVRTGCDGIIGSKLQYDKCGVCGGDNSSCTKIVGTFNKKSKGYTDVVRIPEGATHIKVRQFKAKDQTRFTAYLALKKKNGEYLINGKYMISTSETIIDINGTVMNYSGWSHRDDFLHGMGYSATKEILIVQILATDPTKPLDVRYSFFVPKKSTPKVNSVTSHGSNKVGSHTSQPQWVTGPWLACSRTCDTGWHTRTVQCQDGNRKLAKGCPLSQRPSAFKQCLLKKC

[24] = biological target: T2, A disintegrin and metalloproteinase with thrombospondin motifs 5; experiment: Inhibition of human ADAMTS5 using VQTVTWPDMELPLPRNITEGEARGSVILTVKPIFEVSPSPLKG peptide as substrate after 3 hrs in the presence of 50% Lewis rat plasma by Alphascreen assay

72 kDa type IV collagenase, sequence (P08253 whole entry): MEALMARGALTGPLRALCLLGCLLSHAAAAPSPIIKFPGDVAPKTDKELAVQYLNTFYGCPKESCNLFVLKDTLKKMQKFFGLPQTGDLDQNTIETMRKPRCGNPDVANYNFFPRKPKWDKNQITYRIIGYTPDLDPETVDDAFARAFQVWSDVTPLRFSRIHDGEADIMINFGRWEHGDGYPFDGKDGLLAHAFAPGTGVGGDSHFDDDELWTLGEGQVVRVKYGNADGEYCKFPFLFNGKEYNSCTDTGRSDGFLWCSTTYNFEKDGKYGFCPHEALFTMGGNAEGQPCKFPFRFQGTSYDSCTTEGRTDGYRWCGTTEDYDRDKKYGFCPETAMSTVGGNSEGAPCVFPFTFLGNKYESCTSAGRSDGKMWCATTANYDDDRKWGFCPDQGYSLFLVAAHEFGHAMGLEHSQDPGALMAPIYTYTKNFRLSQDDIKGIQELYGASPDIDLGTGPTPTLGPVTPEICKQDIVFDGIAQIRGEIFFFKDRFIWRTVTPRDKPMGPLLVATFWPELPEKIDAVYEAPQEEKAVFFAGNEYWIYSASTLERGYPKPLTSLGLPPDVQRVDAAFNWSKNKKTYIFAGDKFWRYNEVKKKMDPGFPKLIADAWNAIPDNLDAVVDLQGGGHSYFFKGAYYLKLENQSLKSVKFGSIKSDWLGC
Macrophage metalloelastase, sequence (P39900 whole entry): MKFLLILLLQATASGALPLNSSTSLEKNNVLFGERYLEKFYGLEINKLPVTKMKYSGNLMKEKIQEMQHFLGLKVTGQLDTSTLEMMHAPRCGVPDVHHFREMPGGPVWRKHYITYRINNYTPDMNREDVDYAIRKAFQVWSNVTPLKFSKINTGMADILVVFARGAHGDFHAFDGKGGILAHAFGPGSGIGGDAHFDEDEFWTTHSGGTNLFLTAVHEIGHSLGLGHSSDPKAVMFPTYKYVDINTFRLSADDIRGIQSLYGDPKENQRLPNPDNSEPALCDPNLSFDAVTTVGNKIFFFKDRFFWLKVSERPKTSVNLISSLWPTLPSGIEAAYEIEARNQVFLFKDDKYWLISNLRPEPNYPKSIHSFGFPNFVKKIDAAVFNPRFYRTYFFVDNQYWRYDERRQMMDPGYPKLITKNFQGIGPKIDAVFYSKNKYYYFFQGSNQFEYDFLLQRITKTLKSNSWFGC
Stromelysin-1, sequence (P08254 whole entry): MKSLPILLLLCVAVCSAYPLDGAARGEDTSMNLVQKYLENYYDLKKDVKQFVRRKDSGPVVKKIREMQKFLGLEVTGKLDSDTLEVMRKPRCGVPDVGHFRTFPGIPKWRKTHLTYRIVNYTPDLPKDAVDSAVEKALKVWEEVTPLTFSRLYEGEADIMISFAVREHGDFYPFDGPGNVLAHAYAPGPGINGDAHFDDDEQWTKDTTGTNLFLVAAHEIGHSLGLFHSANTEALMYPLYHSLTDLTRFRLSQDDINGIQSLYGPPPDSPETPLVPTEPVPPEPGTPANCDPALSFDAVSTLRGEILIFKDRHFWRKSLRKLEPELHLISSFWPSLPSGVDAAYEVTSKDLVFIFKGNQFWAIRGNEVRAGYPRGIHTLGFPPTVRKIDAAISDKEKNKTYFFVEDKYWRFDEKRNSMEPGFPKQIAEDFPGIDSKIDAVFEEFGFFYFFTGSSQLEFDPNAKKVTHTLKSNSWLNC

C[C@@]1(O)CCCN(S(=O)(=O)c2ccc(OCc3ccc(F)cc3Cl)cc2)[C@H]1C(=O)NO
IC50 [1]: < 1 nM | Activity [2]: 50% | Drug metabolism [3]: Metabolite_Notdetected

C[C@]1(CNC(=O)COc2ccc(Cl)cc2)NC(=O)NC1=O
IC50 [1]: 70 nM

CC(C)[C@H](Cc1ccc(C(F)(F)F)cc1)C(=O)NC[C@@]1(C2CC2)NC(=O)NC1=O
Drug metabolism [3]: Metabolite_Notdetected

CC(C)(Cc1ccc(C(F)(F)F)cc1)C(=O)NC[C@@]1(C2CC2)NC(=O)NC1=O
Drug metabolism [3]: Metabolite_Notdetected

O=C1NC(=O)[C@](CNC(=O)[C@@H](Cc2ccc(C(F)(F)F)cc2)C2CC2)(C2CC2)N1
Cmax [4]: 1600 nM | Cmax [5]: 6600 nM | IC50 [6]: > 100000 nM | Tmax [7]: 0.5 h | concentration at 12 h [8]: 29 nM | concentration at 12 h [9]: < 5 nM | AUC(0-t) at 24 h [10]: 1.3 µM·h | AUC(0-t) at 24 h [11]: 22 µM·h | half-life [12]: 1.5 h | half-life [13]: 2.6 h | clearance [14]: 33 mL/min/kg | Vd [15]: 4.3 L/kg | bioavailability [16]: 100% | Activity [17]: 41% | Activity [2]: 52% | Activity [18]: 53% | Drug metabolism [3]: Metabolite_Notdetected

C[C@H](Cc1ccc(C(F)(F)F)cc1)C(=O)NC[C@@]1(C2CC2)NC(=O)NC1=O
Drug metabolism [3]: Metabolite_Notdetected

CC[C@H](Cc1ccc(C(F)(F)F)cc1)C(=O)NC[C@@]1(C2CC2)NC(=O)NC1=O
IC50 [19]: 3000 nM | Drug metabolism [3]: Metabolite_Notdetected

C[C@@H](Cc1ccc(C(F)(F)F)cc1)C(=O)NC[C@@]1(C2CC2)NC(=O)NC1=O
IC50 [19]: 280 nM | IC50 [6]: 2000 nM | IC50 [1]: 7 nM | IC50 [20]: 340 nM | IC50 [21]: 1600 nM | Drug metabolism [3]: Metabolite_Notdetected

O=C1NC(=O)[C@](CNC(=O)c2cc3cc(C(F)(F)F)ccc3o2)(C2CC2)N1
IC50 [1]: 9 nM

O=C(CCc1ccc(C(F)(F)F)cc1)NC[C@@]1(C2CC2)NC(=O)NC1=O
IC50 [22]: 4 nM | IC50 [23]: 5 nM | IC50 [24]: 52 nM | IC50 [19]: 310 nM | IC50 [6]: 660 nM | IC50 [1]: 5 nM | IC50 [20]: 320 nM | IC50 [21]: 3400 nM | Drug metabolism [3]: Metabolite_Notdetected
